Assay results taken from ChEMBL document CHEMBL4024790 (J Med Chem, 2018).

Assays:
Cytochrome P450 2C9 = Cytochrome P450 2C9 (Homo sapiens, UniProt P11712); assay: Time-dependant inhibition of recombinant human CYP2C9; format: ADME; settings: recombinant enzyme
Rattus norvegicus [1] = assay: Effect on habituated locomotor activity in Long Evans rat at 0.32 to 3.2 mg/kg, sc; format: ADME, organism-based; settings: in vivo
In short: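 Rats dosed SC at 0.32, 1.0 and 3.2 mg/kg; conditioned avoidance responding also run in combination with risperidone 0.032 mg/kg.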

Cytochrome P450 1A2 = biological target: T1, Cytochrome P450 1A2 (Homo sapiens, UniProt P05177); assay: Induction of CYP1A2 (unknown origin); format: ADME
T1 sequence (P05177 whole entry): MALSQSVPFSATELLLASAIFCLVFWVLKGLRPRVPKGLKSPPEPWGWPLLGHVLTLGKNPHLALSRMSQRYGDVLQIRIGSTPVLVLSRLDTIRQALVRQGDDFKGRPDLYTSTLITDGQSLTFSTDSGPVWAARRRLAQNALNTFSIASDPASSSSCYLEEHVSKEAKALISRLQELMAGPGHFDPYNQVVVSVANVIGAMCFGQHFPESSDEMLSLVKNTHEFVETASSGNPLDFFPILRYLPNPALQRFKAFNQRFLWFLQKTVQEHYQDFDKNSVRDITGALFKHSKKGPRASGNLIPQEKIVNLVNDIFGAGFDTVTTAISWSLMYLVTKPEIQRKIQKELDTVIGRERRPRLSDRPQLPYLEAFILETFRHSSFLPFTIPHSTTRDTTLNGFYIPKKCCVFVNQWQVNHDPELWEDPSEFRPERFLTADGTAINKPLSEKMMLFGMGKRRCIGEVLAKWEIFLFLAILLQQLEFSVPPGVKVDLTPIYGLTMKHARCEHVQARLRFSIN

Cytochrome P450 2B6 = biological target: T2, Cytochrome P450 2B6 (Homo sapiens, UniProt P20813); assay: Inhibition of recombinant human CYP2B6; format: ADME; settings: recombinant enzyme
T2 sequence (P20813 whole entry): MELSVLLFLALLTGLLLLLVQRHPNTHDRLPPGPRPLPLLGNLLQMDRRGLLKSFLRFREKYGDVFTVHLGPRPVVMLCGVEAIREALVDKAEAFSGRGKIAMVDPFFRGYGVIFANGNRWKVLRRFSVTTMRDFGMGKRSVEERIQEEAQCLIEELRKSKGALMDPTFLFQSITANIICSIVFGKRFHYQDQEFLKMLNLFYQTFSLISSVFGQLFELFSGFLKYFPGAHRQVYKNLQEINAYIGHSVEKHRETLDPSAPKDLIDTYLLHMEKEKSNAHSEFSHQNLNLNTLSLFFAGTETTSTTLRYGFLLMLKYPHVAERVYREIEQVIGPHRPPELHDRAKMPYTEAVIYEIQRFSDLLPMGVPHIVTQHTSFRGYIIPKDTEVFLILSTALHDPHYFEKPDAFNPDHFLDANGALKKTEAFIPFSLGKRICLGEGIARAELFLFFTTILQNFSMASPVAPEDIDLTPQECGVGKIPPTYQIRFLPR

Rattus norvegicus [2] = assay: Cardiotoxicity in rat at 5 to 250 mg/kg/day, po up to 15 days by microscopic method; format: toxicity, organism-based; settings: in vivo, 360 h
In short: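 Exploratory rat toxicity study, oral dosing at 5, 50 and 250 mg/kg/day for up to 15 days, with microscopic examination of heart and vasculature and measurement of plasma and brain exposure.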

[3] = Intrinsic clearance in human hepatocytes; format: ADME, cell-based, Hepatocyte; settings: read-out: CLH
Canis familiaris = assay: Toxicity in dog assessed as effect on vasculature up to 15 mg/kg/day, po for 14 days by microscopic method; format: organism-based, Canis lupus familiaris; settings: in vivo, 336 h

Cytochrome P450 2C9, sequence (P11712 whole entry): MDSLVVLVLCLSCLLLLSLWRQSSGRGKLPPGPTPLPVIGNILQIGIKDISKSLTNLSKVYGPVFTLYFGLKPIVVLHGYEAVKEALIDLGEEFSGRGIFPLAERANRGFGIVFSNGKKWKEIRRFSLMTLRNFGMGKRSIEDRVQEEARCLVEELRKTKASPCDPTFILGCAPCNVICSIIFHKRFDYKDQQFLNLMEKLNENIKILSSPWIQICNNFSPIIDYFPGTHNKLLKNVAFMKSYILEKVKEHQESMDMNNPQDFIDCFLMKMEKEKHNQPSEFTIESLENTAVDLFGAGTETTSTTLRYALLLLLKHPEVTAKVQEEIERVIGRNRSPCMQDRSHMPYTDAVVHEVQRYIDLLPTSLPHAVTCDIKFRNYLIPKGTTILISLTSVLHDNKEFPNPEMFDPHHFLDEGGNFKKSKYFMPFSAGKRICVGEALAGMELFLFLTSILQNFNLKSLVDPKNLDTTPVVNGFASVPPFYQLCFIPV

Q: Which TDI (Cytochrome P450 2C9) does the source give for `Cc1nc(-c2cnn(C)c2-c2ccc(C(F)(F)F)cn2)c2c(N3CCC3)ncnn12` [PF-05180999] here?
A: The TDI was “Not Active”.

Q: What about the Activity (Rattus norvegicus [1]) of the same compound?
A: Its Activity is “Non-Toxic”.

Q: What about the Activity (Cytochrome P450 1A2) of the same compound?
A: The Activity was “Not Active”.

Q: What about the “inhibition (INH)” value (Cytochrome P450 2B6) of the same compound?
A: The value was “Not Active”.

Q: What about the Activity (Rattus norvegicus [2]) of the same compound?
A: Its Activity is “Non-Toxic”.

Q: And the CLint scaled [3]?
A: Its CLint scaled is 44 mL/min/kg.

Q: What about the Activity (Canis familiaris) of the same compound?
A: Its Activity is “Non-Toxic”.
